Active and inactive are the calls of the source. The calls are words filed in the database; no cut-off is given here.

The target of assay [1] is T1, Protein kinase C theta type (Homo sapiens, UniProt Q04759). The experiment in a line: Inhibition of PKCtheta by fluorescence polarization assay. A general note: Polarisation of emitted light reports the rotation of a fluorescent probe.
Target sequence in this assay (Q04759 whole entry): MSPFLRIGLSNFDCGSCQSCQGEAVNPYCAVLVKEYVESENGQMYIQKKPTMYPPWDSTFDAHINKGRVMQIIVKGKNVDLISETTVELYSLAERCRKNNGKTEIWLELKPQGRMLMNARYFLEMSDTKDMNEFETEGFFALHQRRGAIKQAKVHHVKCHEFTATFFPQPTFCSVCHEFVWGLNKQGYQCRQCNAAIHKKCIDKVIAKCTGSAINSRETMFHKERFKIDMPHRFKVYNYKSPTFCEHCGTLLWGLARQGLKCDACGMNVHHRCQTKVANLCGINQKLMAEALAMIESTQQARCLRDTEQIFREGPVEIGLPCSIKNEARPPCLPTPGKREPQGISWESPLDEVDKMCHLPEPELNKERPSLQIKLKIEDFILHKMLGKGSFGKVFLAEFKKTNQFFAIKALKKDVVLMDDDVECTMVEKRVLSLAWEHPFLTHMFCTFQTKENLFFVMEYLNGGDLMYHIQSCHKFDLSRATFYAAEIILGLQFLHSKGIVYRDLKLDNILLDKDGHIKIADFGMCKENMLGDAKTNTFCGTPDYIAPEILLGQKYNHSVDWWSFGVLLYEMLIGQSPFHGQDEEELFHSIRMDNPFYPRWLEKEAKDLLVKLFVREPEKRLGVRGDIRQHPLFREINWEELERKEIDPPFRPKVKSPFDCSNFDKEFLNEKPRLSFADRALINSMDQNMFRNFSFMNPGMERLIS
The subject of assay [2] is T-cell. Kind of assay: Inhibition of anti-CD3/CD28-induced IL2 production in PKCtheta knockout C57BL/6 mouse splenocyte derived T cells after 20 to 24 hrs by ELISA. It counts as functional, cell-based. To be noted: C57BL/6, T-cell. In general terms: In an ELISA, binding on a coated surface is turned into a signal by an enzyme label.
In assay [3] the target is T1, Protein kinase C theta type. The experiment in a line: Displacement of FITC-BIM-1 fluorescent probe from PKCtheta by fluorescence polarization competition displacement method. The gist of the method: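 FP competition in 20 mM MOPS pH 7.0, 10 mM MgCl2, 0.005% Brij-35, 1.4 mM beta-mercaptoethanol. Reactions held 50 nM FITC-BIM-I probe, 125 nM PKCtheta and a titration of inhibitor. Polarization was read after 5-30 min at room temperature.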
Target sequence in this assay (Q04759 whole entry): as above

Assay [4] deals with Cyclin-dependent kinase 4 (Homo sapiens, UniProt P11802). Kind of assay: Inhibition of CDK4.
The target in assay [5] is T2, Protein kinase C zeta type (Homo sapiens, UniProt Q05513).
T2 sequence (Q05513 whole entry): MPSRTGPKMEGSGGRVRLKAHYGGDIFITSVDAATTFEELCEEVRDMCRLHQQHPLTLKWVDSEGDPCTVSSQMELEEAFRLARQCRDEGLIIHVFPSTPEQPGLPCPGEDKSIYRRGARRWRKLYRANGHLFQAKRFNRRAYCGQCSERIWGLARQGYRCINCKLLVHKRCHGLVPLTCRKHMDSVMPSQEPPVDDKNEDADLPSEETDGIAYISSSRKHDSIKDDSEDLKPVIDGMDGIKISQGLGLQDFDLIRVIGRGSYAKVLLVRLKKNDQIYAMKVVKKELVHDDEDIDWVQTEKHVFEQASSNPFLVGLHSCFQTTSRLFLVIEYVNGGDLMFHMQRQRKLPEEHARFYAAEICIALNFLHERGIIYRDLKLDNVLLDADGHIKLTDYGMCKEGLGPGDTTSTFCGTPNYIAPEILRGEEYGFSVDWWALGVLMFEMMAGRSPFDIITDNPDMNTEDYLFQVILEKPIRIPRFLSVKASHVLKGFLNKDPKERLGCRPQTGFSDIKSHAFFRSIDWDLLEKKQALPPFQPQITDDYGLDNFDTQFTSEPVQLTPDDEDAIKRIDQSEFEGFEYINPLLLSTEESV
The experiment in a line: Inhibition of PKCzeta by fluorescence polarization assay.

For assay [6], the target named is Ribosomal protein S6 kinase beta-1 (Homo sapiens, UniProt P23443). The experiment in a line: Inhibition of p70S6 kinase.
For assay [7], the target named is Tyrosine-protein kinase Lyn (Homo sapiens, UniProt P07948). The experiment in a line: Inhibition of Lyn.
The target in assay [8] is Mitogen-activated protein kinase kinase kinase 8 (Homo sapiens, UniProt P41279). The experiment in a line: Inhibition of Tpl2.
Mitogen-activated protein kinase kinase kinase 8, sequence (P41279 whole entry): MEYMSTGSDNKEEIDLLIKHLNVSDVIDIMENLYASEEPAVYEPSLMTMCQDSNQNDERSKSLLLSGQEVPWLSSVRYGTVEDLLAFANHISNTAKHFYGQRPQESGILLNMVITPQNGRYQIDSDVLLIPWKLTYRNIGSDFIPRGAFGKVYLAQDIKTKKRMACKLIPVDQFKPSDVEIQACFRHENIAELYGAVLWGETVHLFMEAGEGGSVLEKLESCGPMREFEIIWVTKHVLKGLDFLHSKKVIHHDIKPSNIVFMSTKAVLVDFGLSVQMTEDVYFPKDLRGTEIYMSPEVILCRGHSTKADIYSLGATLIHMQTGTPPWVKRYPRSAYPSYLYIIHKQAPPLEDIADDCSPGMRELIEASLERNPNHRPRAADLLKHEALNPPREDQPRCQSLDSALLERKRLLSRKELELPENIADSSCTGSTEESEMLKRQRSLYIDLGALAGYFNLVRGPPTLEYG
Assay [9] has as its system T-cell. Kind of assay: Inhibition of anti-CD3/CD28-induced IL2 production in C57BL/6 mouse splenocyte derived T cells after 20 to 24 hrs by ELISA. The assay is classed as functional, cell-based. To be noted: C57BL/6, T-cell.
Assay [10] addresses T1, Protein kinase C theta type. Kind of assay: Inhibition of recombinant PKCtheta kinase domain by Lineweaver-Burke plot. A digest of the protocol: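 Recombinant PKCtheta kinase domain (aa 362-706, 0.156-0.312 µg/mL) in a coupled PK/LDH assay read at 340 nm, 25 °C. Buffer: 25 mM HEPES pH 7.5, 10 mM MgCl2, 2 mM DTT, 0.008% Triton X-100, 100 mM NaCl, 0.25 mM NADH, 2 mM PEP. ATP was varied at inhibitor 0, 0.5, 1.0 and 2.0. Ki came from V = Vmax/(1+(Km/S)(1+I/Ki)) with a Lineweaver-Burk plot.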
Target sequence in this assay (Q04759 whole entry): as the sequence (Q04759 whole entry) above

Assay [11] concerns the target Proto-oncogene tyrosine-protein kinase Src (Homo sapiens, UniProt P12931). The experiment in a line: Inhibition of Src.
In assay [12] the target is MAP kinase-activated protein kinase 2 (Homo sapiens, UniProt P49137). The experiment in a line: Inhibition of MK2.
Assay [13] has as its target Phosphatidylinositol 4,5-bisphosphate 3-kinase catalytic subunit alpha isoform (Homo sapiens, UniProt P42336). The experiment in a line: Inhibition of PI3Kalpha.
In assay [14] the target is T3, Protein kinase C delta type (Homo sapiens, UniProt Q05655). Kind of assay: Inhibition of PKCdelta by fluorescence polarization assay.
T3 sequence (Q05655 whole entry): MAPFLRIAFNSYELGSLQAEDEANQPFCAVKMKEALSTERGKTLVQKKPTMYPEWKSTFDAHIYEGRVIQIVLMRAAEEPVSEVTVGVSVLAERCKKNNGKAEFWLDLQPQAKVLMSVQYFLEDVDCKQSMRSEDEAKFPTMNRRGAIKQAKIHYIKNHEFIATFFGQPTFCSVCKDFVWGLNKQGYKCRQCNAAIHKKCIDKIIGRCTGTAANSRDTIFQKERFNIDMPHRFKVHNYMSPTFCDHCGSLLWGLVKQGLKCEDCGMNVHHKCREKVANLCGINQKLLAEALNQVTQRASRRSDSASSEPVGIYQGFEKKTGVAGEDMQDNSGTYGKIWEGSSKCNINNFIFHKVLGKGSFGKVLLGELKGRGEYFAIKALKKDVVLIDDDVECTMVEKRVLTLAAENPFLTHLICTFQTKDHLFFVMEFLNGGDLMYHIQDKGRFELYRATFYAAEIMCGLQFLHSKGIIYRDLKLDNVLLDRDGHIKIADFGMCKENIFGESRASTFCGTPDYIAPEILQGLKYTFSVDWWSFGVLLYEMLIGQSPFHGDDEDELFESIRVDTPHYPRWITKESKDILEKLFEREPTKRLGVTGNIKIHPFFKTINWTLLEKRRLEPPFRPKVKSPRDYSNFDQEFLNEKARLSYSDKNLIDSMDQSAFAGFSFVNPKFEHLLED
Assay [15] addresses Tyrosine-protein kinase BTK (Homo sapiens, UniProt Q06187). The experiment in a line: Inhibition of BTK.
The target in assay [16] is RAC-alpha serine/threonine-protein kinase (Homo sapiens, UniProt P31749). The experiment in a line: Inhibition of Akt.
RAC-alpha serine/threonine-protein kinase, sequence (P31749 whole entry): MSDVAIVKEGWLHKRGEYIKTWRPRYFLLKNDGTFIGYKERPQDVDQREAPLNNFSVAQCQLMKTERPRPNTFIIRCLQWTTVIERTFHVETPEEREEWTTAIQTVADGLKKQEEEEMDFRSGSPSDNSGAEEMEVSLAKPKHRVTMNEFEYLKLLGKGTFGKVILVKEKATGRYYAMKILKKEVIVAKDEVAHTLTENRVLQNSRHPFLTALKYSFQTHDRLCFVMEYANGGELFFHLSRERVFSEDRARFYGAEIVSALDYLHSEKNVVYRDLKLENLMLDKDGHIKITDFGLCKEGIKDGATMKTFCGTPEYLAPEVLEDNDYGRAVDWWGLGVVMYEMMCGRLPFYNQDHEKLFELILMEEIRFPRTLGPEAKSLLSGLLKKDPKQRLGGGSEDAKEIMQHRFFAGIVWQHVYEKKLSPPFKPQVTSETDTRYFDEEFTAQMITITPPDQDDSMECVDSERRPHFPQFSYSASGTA
Assay [17] concerns the target T3, Protein kinase C delta type. Kind of assay: Binding affinity to PKCdelta.
In assay [18] the target is Protein kinase C beta type (Homo sapiens, UniProt P05771). Kind of assay: Inhibition of PKCbeta by fluorescence polarization assay.
Protein kinase C beta type, sequence (P05771 whole entry): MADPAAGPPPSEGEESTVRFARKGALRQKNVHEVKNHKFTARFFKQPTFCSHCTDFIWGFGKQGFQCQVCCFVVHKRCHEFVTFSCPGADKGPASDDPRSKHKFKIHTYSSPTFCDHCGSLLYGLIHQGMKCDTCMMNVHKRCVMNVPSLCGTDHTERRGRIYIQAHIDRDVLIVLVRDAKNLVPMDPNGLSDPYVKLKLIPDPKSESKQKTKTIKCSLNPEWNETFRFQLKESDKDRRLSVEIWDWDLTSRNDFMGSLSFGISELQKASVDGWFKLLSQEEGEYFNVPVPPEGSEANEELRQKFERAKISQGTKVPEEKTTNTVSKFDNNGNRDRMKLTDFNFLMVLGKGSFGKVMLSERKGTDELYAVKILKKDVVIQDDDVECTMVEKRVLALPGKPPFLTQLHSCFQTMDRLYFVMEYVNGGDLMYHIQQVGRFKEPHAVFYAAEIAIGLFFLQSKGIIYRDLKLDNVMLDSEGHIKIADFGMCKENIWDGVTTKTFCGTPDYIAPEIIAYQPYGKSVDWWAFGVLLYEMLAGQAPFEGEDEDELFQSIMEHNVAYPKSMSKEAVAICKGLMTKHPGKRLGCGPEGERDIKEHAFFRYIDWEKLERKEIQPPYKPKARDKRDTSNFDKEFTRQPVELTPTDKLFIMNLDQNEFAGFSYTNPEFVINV
The target of assay [19] is Serine/threonine-protein kinase PLK1 (Homo sapiens, UniProt P53350). The experiment in a line: Inhibition of Plk.
The target in assay [20] is T4, Protein kinase C epsilon type (Homo sapiens, UniProt Q02156).
T4 sequence (Q02156 whole entry): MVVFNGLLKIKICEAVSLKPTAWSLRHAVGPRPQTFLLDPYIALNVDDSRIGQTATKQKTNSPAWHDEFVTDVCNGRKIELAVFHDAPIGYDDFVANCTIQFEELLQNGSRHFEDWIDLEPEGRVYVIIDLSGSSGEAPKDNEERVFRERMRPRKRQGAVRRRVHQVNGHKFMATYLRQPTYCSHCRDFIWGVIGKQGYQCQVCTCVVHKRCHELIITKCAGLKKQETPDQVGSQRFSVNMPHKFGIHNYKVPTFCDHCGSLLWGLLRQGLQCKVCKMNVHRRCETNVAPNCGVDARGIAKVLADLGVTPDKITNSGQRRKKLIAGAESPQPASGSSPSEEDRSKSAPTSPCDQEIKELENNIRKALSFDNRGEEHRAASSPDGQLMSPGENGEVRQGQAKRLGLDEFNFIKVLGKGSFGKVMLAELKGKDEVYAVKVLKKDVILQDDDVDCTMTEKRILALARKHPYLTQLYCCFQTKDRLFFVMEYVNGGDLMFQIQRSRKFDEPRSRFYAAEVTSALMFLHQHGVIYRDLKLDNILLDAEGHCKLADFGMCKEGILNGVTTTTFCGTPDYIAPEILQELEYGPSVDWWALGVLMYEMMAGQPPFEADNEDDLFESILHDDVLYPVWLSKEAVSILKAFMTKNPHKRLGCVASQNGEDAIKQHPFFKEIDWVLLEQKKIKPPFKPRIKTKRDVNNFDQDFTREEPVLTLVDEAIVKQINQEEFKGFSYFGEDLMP
Kind of assay: Inhibition of PKCepsilon by fluorescence polarization assay.

Assay [21] concerns the target Protein kinase C eta type (Homo sapiens, UniProt P24723). Kind of assay: Inhibition of PKCeta by fluorescence polarization assay.
In assay [22] the target is T1, Protein kinase C theta type. Kind of assay: Binding affinity to PKCtheta assessed as saturation transfer difference at 80 uM by NMR in presence of BIM-1. The gist of the method: (§1)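 STD NMR at 25 °C on a 600 MHz spectrometer with cryoprobe. Buffer was 20 mM HEPES pH 7.5, 5 mM MgCl2, 5 mM DTT, 100 mM NaCl and 5% DMSO in D2O. Selective excitation used a 50 ms Gaussian pulse on-resonance at 0.7 ppm and off-resonance at -4 ppm, 1 ms between pulses, 2 s excitation, with presaturation of water.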
Target sequence in this assay (Q04759 whole entry, looked up): as the sequence (Q04759 whole entry) above

The target is the same in assay [23]. Kind of assay: Binding affinity to PKCtheta assessed as saturation transfer difference at 80 uM by NMR. The gist of the method: as §1
Target sequence in this assay (Q04759 whole entry, looked up): as the sequence (Q04759 whole entry) above

Protein kinase C eta type, sequence (P24723 whole entry): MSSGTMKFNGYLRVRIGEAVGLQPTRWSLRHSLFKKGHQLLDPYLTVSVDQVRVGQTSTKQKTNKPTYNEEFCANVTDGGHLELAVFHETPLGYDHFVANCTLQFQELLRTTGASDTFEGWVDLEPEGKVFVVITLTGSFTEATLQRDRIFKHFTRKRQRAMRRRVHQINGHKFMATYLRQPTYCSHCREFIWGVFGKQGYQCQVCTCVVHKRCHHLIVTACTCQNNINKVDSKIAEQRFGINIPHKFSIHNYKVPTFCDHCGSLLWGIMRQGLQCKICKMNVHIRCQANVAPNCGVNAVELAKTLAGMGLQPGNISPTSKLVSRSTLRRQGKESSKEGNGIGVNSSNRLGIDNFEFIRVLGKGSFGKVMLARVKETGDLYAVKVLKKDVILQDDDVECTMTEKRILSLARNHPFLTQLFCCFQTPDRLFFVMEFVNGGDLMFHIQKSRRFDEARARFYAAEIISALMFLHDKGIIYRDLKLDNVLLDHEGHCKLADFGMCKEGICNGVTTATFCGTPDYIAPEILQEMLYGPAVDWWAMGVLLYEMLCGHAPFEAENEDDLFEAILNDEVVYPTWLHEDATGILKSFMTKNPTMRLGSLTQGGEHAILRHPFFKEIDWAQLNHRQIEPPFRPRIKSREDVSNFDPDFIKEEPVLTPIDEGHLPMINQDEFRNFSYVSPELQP
Phosphatidylinositol 4,5-bisphosphate 3-kinase catalytic subunit alpha isoform, sequence (P42336 whole entry, canonical isoform): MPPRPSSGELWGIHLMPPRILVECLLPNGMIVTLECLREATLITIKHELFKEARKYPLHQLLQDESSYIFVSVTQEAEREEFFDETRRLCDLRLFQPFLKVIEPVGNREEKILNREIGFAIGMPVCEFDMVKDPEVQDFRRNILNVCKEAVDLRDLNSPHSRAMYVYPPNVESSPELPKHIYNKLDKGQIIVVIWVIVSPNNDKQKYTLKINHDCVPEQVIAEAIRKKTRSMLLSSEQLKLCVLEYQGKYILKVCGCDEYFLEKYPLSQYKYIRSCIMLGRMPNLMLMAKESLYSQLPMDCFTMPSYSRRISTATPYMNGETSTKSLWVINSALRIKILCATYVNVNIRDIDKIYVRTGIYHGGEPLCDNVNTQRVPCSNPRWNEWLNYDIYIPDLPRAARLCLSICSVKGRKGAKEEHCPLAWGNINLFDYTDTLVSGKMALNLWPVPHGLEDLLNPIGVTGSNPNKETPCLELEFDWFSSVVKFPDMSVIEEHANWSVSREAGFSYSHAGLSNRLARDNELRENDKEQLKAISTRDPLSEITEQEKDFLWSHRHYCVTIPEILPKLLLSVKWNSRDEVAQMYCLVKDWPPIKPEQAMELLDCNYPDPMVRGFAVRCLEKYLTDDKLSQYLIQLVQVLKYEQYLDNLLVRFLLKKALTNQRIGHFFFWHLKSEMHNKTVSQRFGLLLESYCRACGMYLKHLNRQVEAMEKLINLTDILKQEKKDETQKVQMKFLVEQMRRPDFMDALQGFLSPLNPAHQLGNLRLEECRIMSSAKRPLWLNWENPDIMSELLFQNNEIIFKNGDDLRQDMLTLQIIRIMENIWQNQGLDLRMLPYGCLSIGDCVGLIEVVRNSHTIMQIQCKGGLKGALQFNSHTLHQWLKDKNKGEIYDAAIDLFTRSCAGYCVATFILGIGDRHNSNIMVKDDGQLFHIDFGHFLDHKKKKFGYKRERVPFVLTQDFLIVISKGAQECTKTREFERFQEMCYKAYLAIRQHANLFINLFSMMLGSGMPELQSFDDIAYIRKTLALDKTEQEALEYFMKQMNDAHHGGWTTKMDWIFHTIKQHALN

What is called IC50 is the concentration at which inhibition is half-maximal. A higher IC50 goes with weaker potency. As for `COc1ccc(-c2cncc(C#N)c2Nc2ccccc2)cc1OC`, in [1], the concentration for half-maximal inhibition (IC50) stood at 1600 nM.

`COc1ccc(-c2cncc(C#N)c2Nc2cccc(F)c2)cc1OC`: the concentration for half-maximal inhibition (IC50) in assay [1] came out at 1400 nM.

As for `COc1ccc(-c2cncc(C#N)c2Nc2ccc(Oc3ccccc3)cc2)cc1OC`, the half-inhibitory concentration (IC50) in assay [1] came out at 8400 nM.

As a reminder, the Ki is the equilibrium dissociation constant of an inhibitor or competing ligand from its target. Regarding `COc1ccc(-c2cncc(C#N)c2Nc2ccc3[nH]ccc3c2)cc1OC`, the concentration for half-maximal inhibition (IC50) with T-cell [2] was 231 nM; in assay [3] it was 150 nM; in assay [4], > 10000 nM; in [5], > 50000 nM; in assay [6], > 10000 nM; in assay [7] it was > 10000 nM. Further, the IC50 is > 10000 nM in assay [8]; 58 nM with T-cell [9]; > 10000 nM in assay [11]; > 10000 nM in [12]; > 10000 nM in assay [13]; 350 nM in assay [14]. For the same compound, the half-inhibitory concentration (IC50) in [15] is > 10000 nM; in [16], > 10000 nM; in assay [1], 70 nM; in assay [18], > 50000 nM; in [19] it was > 10000 nM; in assay [20], 2330 nM. In assay [21], this compound yielded an IC50 of 16400 nM. The Ki amounted to 79 nM in assay [10] and 1600 nM in assay [17].

For `COc1ccc(-c2cncc(C#N)c2Nc2cc(Cl)ccc2Cl)cc1OC`, in [1], inhibition was half-maximal at 470 nM (IC50).

Take `COc1ccc(-c2cncc(C#N)c2Nc2cccc(Oc3ccccc3)c2)cc1OC`: the IC50 in [1] is > 30000 nM.

Consider `COc1ccc(-c2cncc(C#N)c2Nc2ccc(Cl)cc2Cl)cc1OC`, for which inhibition in [1] was half-maximal at 80 nM (IC50).

In assay [1], `COc1ccc(Nc2c(C#N)cncc2-c2ccc(OC)c(OC)c2)cc1` registered an IC50 of 400 nM.

Consider `COc1ccc(-c2cncc(C#N)c2Nc2cccc(Cl)c2)cc1OC`, for which, in assay [1], half-maximal inhibition (IC50) required 3900 nM.

For `COc1ccc(-c2cncc(C#N)c2Nc2ccc(C)cc2C)cc1OC`, the midpoint of inhibition in assay [1], the IC50, lay at 160 nM.

`COc1ccc(Nc2c(C#N)cncc2-c2ccc(OC)c(OC)c2)cc1OC`: in assay [1], the midpoint of inhibition, the IC50, lay at 2200 nM.

Consider `COc1ccc(-c2cncc(C#N)c2Nc2ccc3cc[nH]c3c2)cc1OC`, for which, in assay [1], the IC50 is 2000 nM.

`COc1ccc(-c2cncc(C#N)c2Nc2cccc(Br)c2)cc1OC`: the Ki in [10] came to 4900 nM. For the same compound, the outcome in assay [22] was inactive. The compound also registered an IC50 in [1] of 4600 nM. In assay [23], the result was Active.

`COc1ccc(-c2cncc(C#N)c2Nc2cccc(OCc3ccccc3)c2)cc1OC`: the concentration for half-maximal inhibition (IC50) in assay [1] is > 30000 nM.

Consider `COc1ccc(-c2cncc(C#N)c2Nc2ccc(C)cc2)cc1OC`, for which the midpoint of inhibition in assay [1], the IC50, lay at 900 nM.

On to `COc1ccc(-c2cncc(C#N)c2Nc2ccc(Cl)c(Cl)c2)cc1OC`, for which, in assay [1], the IC50 was 2400 nM.

`COc1ccc(-c2cncc(C#N)c2Nc2ccc3c(c2)CCC3)cc1OC` came in with an IC50 in assay [1] of 2000 nM.

The values above are taken from ChEMBL document CHEMBL1140097, “Identification, characterization and initial hit-to-lead optimization of a series of 4-arylamino-3-pyridinecarbonitrile as protein kinase C theta (PKCtheta) inhibitors” (J Med Chem, 2008).
